What all share (type): functional
In experiment [1] the test system is Mycobacterium tuberculosis. Nature of the experiment: Antimycobacterial activity against Mycobacterium tuberculosis H37Rv by agar microdilution assay. In short, it runs like this:
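H37Rv from L–J medium suspended in 0.85% saline with 0.05% Tween-80. Twofold compound dilutions in OADC-supplemented 7H10 agar slants, preincubated 24 h at 37 °C, then streaked with 5 × 10⁴ bacilli per tube. Incubated at 37 °C and growth read after 30 days against drug-free controls. MIC taken as the concentration giving complete inhibition of colonies.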

The subject of experiment [2] is Mycobacterium tuberculosis. Put plainly: Antimycobacterial activity against Mycobacterium tuberculosis H37Ra after 5 days by microplate alamar blue assay. The note with it: 120 h. In short, it runs like this:
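Log-phase M. tuberculosis H37Ra diluted to final OD550 0.05 in Sauton's medium. Compounds in DMSO, twofold dilutions from […]. Incubated at 37 °C/5% CO2 for 5 days, alamar blue added on day 5, incubated overnight. Fluorescence read-out.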
For orientation: The colour change of resazurin is a common sign of viable cells or microbes.

The subject of experiment [3] is Mycobacterium tuberculosis. Nature of the experiment: Antitubercular activity against Mycobacterium tuberculosis H37Rv after 5 to 8 days by BACTEC radiometric assay. The method in brief:
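H37Rv from L–J slants homogenized with glass beads and adjusted to McFarland 1. Primary inoculum grown in BACTEC 12B vial to GI 500–700, then 0.1 ml added to 4 ml 12B broth containing compound. A 1:100-inoculum control vial was included. Incubated at 37 °C with daily GI readings; read one more day after the 1:100 control reached GI 30.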

Converted amounts (≈) assume the structure as drawn.

A word on the MIC: it is the smallest concentration in the dilution series that meets the test's criterion for growth inhibition. As for `O=C(Cn1ccnc1)NCc1ccccc1`, the MIC in experiment [1] and in experiment [2] was more than 12.5 µg/mL throughout. In the case of `CCOC(=O)Cn1ccnc1`, the MIC was more than 6.25 µg/mL in experiment [1] and more than 12.5 µg/mL in experiment [2]. For `CCCCCCCNC(=O)Cn1ccnc1`, in that order: more than 12.5 µg/mL and more than 12.5 µg/mL.

As for `c1cn(CCCn2ccnc2)cn1`, the MIC in experiment [1] and in experiment [2] was more than 12.5 µg/mL each time. As to `CCCCNC(=O)Cn1ccnc1`, the MIC in experiment [1] and in experiment [2] was more than 12.5 µg/mL in each case. As to `CCCCCCNC(=O)Cn1ccnc1`, the MIC in experiment [1] is more than 12.5 µg/mL; in experiment [2], 25 µg/mL (≈ 119 µM).

As for `CCCc1nccn1C(CC(=O)OCC)C1O[C@H]2OC(C)(C)O[C@H]2[C@@H]1OC` (stereo not given in full), the MIC in experiment [1] and in experiment [2] was 25 µg/mL (≈ 65.4 µM) throughout.

Turning to `CCOC(=O)CC(C1O[C@H]2OC(C)(C)O[C@H]2[C@@H]1OCc1ccccc1)n1ccnc1` (stereo not given in full), the MIC in experiment [1] and in experiment [2] was 50 µg/mL (≈ 120 µM) each time.

Consider `Clc1ccc(Cn2ccnc2)cc1Cl`, for which the MIC in experiment [2] was more than 12.5 µg/mL. Consider `Clc1ccc(Cn2cnc3ccccc32)cc1Cl`, for which the MIC in experiment [1] and in experiment [2] was more than 12.5 µg/mL each time.

On to `c1ccc(Cn2cnc3ccccc32)cc1`, for which the MIC in experiment [1] and in experiment [2] was more than 12.5 µg/mL throughout. In the case of `C=CCc1cnc(CCC)n1CCCn1ccnc1CCC`, the figures for the minimal inhibitory concentration (MIC) in experiment [1] and in experiment [2] were 25 µg/mL (≈ 83.2 µM) and more than 12.5 µg/mL, respectively. The corresponding values for `CCOC(=O)CC(C1O[C@H]2OC(C)(C)O[C@H]2[C@@H]1OC)n1ccnc1` (stereo not given in full) are 25 µg/mL (≈ 73.4 µM) and 25 µg/mL (≈ 73.4 µM). On to `CCCc1nccn1CCCn1ccnc1CCC`, for which the MIC in experiment [3] was 6.25 µg/mL (≈ 24 µM); in experiment [2] it was more than 12.5 µg/mL. On to `CCCc1nccn1C(CC(=O)OCC)C1O[C@H]2OC(C)(C)O[C@H]2[C@@H]1OCc1ccccc1` (stereo not given in full), for which the MIC in experiment [1] and in experiment [2] was 50 µg/mL (≈ 109 µM) each time. Consider `c1ccc(CNCCn2ccnc2)cc1`, for which the MIC in experiment [1] and in experiment [2] was 12.5 µg/mL (≈ 62.1 µM) throughout. For the compound `NNC(=O)c1ccncc1` [ISONIAZID], the MIC in experiment [1] and in experiment [2] was 0.65 µg/mL (≈ 4.74 µM) each time. For the compound `c1cn(CCCCCn2ccnc2)cn1`, the MIC in experiment [1] and in experiment [2] was more than 12.5 µg/mL each time. Turning to `CCOC(=O)CCn1ccnc1`, in experiment [1], the MIC is more than 12.5 µg/mL. As for `CC[C@@H](CO)NCCN[C@@H](CC)CO` [ETHAMBUTOL], the MIC in experiment [1] and in experiment [2] was 1.5 µg/mL (≈ 7.34 µM) each time. As for `OCCn1ccnc1`, the MIC in experiment [1] and in experiment [2] was more than 12.5 µg/mL throughout.
